Compound activity (PubChem BioAssay)
Rows were chosen to be rich in hits. Some 4.2% of all compounds tested hit in one or more screens of this group.
KCNQ1 act = potentiates or activates the human KCNQ1 potassium channel; P51787; CHO-K1 KCNQ1, thallium flux FluxOR fluorescence; active compounds read high; B-score at 10 µM; 310,000 compounds, 0.35% hits;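 active = fluorescence ratio B-score, a plate-corrected score, at least three library SD, with initial intensity B-score within 5 SD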
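Doses: Single concentration per compound, DMSO matched to controls | Test system: KCNQ1-transfected CHO-K1 cells | Timing: 90 min dye loading and 20 min compound exposure, both at room temperature | Measured by: Kinetic FluxOR thallium fluorescence, 10-s 1-Hz baseline, 110-s post-stimulus read | Medium: Assay buffer with matched DMSO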
AI-2 QS modul = modulators of Vibrio harveyi AI-2 quorum sensing system; Vibrio harveyi JMH597 AI-2 luminescence/OD600 ratio, 9 h; active compounds read low; strain lacks LuxN and CqsS sensors; 0 = neutral-control median; activity change, % at 7.5 µM; 300,000 compounds, 0.4% hits; AID 2094; in the data active = activity change below about -75%, passing the limit was not always enough;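 note: luminescence divided by OD600 gain over 9 h not by final OD600 alone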
Cl transport mod = modulates chloride dependent transport by human KCC2. AID 1456. KCC2 cells, thallium flux FluoZin-2 fluorescence. Q9H2X9. B-score of Tl+ flux slope (higher = more flux/activation; lower = inhibition) at 10 µM. 190,000 compounds, 2.2% hits;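 active = thallium flux slope and its plate-corrected score both differing from the plate sample mean at a set confidence after two filtering rounds, in either direction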;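 note: slope of fluorescence scaled to starting intensity during 10 to 20 s after thallium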
Mot1-301 SUMO = SUMOylation pathway inhibition by Mot1-301 growth rescue; 320,000 compounds, 1% hits; S. cerevisiae Mot1-301 growth rescue, ATP luminescence, 38.5C; percent above DMSO median, 100 means doubled; growth rescue, % at 18.8 µM;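 active = every valid replicate shows activation above 250% relative to neutral control wells; inactive = the rest, any valid replicate at or below 250%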;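 note: OY570 slx delta 5 strain wells were the positive control but not used for scaling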
KCNQ1 block = human KCNQ1 channel inhibition; P51787; CHO-K1 KCNQ1, FluxOR thallium flux fluorescence; active compounds read high; B-score at 10 µM; 310,000 compounds, 1.3% hits; AID 2642;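 active = compounds whose thallium flux B-score, printed positive for inhibition, exceeds three library SD while starting fluorescence stays within three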;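 note: channel opened by potassium depolarization with thallium stimulus after 20 min compound exposure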
hERG rescue = shields human hERG channel from block by proarrhythmic agents; activation (rescue from dofetilide block), less the hit threshold, % at 10 µM; CHO-hERG, FluxOR thallium flux, dofetilide IC70 present; 310,000 compounds, 0.51% hits; Q12809;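 active = activation above the mean of controls blocked by dofetilide plus 5 SD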;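 note: thallium influx through hERG after potassium depolarization seen as dye fluorescence rise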
Mot1 SUMO dose = yeast SUMO pathway inhibition in dose response. shares compounds with Mot1-301 SUMO. S. cerevisiae Mot1-301 galactose growth, ATP luminescence, 24 h; -100 = growth of slx-deleted rescue strain. growth activity, percent, % at 42 µM. 2,300 tested, under 10 active. AID 493004;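 active = Signal drops as the depositor expects, and the fitted half-maximal dose is no more than ten times the top valid tested dose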;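 note: more negative values mean stronger growth rescue toward the control strain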
* hit, by the source's call; i = inactive; nt = not tested or not shown; + = active, no number; ! = a repeat was not active.

SMILES	KCNQ1 act	AI-2 QS modul	Cl transport mod	Mot1-301 SUMO	KCNQ1 block	hERG rescue	Mot1 SUMO dose
COCC(=O)NC1CCN(C(=O)Nc2ccc(Br)cc2)CC1	i	17	nt	167	i	-10	nt
Cc1c(C(=O)N2CCCC2)c(S(=O)(=O)Nc2cccc(Br)c2)c(C)n1C	i	14	nt	709*	i	-5	-1
CC(Sc1nnc(-c2ccncc2)n1C)C(=O)Nc1nccs1 (stereo not given)	i	10	nt	-12	i	-3	nt
CC1=Nc2ccccc2/C1=C\c1nc(-c2ccccc2)oc1O	i	5	0.53	623*	i	-16	-1
O=C1C=C(c2ccc(C(=O)O)cc2)C[C@@H](c2ccc(F)cc2)C1	nt	nt	nt	-18	nt	nt	nt
Cc1ccc2nc(N3CCN(c4cccc(C)c4C)CC3)c3nnnn3c2c1	i	-2	nt	-10	i	-13	nt
COc1ccc(OC)c(Cc2nnc(CCC(=O)NCc3ccsc3)o2)c1	i	21	-0.1	+	i	-1	0
Cc1ccc2[nH]c3c(=O)n(CC(=O)Nc4ccccc4N4CCN(C)CC4)ncc3c2c1	i	14	nt	37	i	-13	nt
c1ccc2cc(C3CCCCC3)ncc2c1	nt	nt	nt	738*	nt	nt	0
COc1cc(C(=O)NCCC2=CCCCC2)cc(OC)c1OC	i	11	-0.61	807*	i	-13	0
CCCCCOC(=O)C1=C(C)N(C)C(=O)NC1c1cc(Br)c(O)c(OC)c1 (stereo not given)	i	20	-0.0069	879*	i	-11	0
O=C(Cc1ccc(-c2ccccc2)cc1)Nc1ncccc1O	i	13	nt	26	i	-4	nt
COCCN(C(=O)COC(=O)c1cc2ccccc2cc1OC)c1c(N)n(Cc2ccccc2)c(=O)[nH]c1=O	i	13	nt	-17	i	-12	nt
Cc1nc(CSc2nnc3scc(-c4ccccc4)n23)cs1	i	16	0.75	+	i	-12	1
COCC(=O)n1nc(NCc2ccc(OC)cc2)nc1NCc1ccc(OC)cc1	i	10	-0.0059	394*	i	-11	0
O=C(COc1ncnc2ccccc12)NC1CCS(=O)(=O)C1 (stereo not given)	i	20	nt	-2	i	-8	nt
CCn1c(SCC(N)=O)nnc1-c1cc2c(C)nn(-c3ccccc3)c2s1	i	47	0.18	+	i	-19	0
O=C(NC1CCCCC1)c1ccc2snnc2c1	i	nt	nt	529*	i	-8	0
CCCN1CCN(CCCNC(=O)CCn2nc(-c3ccccc3)ccc2=O)CC1	i	-13	-0.009	565*	i	-15	0
Cc1nnc(NC(=O)c2ccc(-c3cccc(C(F)(F)F)c3)o2)s1	nt	nt	0.69	+	nt	nt	0
CCN(c1ccccc1)S(=O)(=O)c1ccc(Cl)c(NC(=O)CN(C)C2CCN(C)CC2)c1	i	-2	0.55	31	i	-9	nt
Cc1ccc(C(C(=O)NC2CCCCC2)N(CCC(C)C)C(=O)CNC(=O)c2ccco2)o1 (stereo not given)	i	3	-0.45	+	i	-6	-1
CN1CCN(S(=O)(=O)c2ccc(SCCOc3ccccc3)nc2)CC1	i	5	nt	14	i	-4	nt
COc1ccccc1-n1nnnc1SCC(=O)Nc1ccc(C)c(N)c1	i	19	nt	455*	i	-4	0
O=c1c2ccccc2nc(SCc2ccc([N+](=O)[O-])cc2)n1CCCO	i	5	0.26	464*	i	-7	0
O=C(CSc1nc(=O)n2ccccc2n1)N1CCN(c2ccccc2)CC1	i	38	nt	559*	i	-8	1
CC(=O)CCN1CCOCC1	i	11	0.57	28	i	-5	nt
COc1cccc(/C=C/C(=O)OCC(=O)Nc2nnc(-c3ccccc3)o2)c1	i	30	nt	5	i	-9	nt
